Measured values taken from PMC7380323 (ACS chemical neuroscience, 2020).
Like-named read-outs stand apart in the source and are kept apart here.

Assays:
Mouse microglia [1] = assay type: cell-based
Mouse microglia [2] = experiment: Cell viability; assay type: cell-based; conditions: for Cell viability (%) Mouse microglia 50 μM: CellTiter-Glo
RAW macrophages [3] = experiment: Inhibition of NO production; assay type: cell-based, mouse; conditions: 24 h, IFNγ/LPS activated, 1 μM GABA
Method in brief: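 RAW264.7 murine macrophages were grown in DMEM/high glucose with 10% heat-inactivated FBS, penicillin/streptomycin and Normocin at 37°C and 5% CO2, and passaged by scraping. […] After about 24 h at 37°C, nitrite in the supernatant was measured by Griess assay (absorbance 530 nm).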

RAW macrophages [4] = experiment: Cell viability; assay type: cell-based, mouse; conditions: CellTiter-Glo
κ-opioid receptor = conditions: cited from earlier work
Swiss Webster mice [5] = experiment: Rotarod test; assay type: in vivo, mouse; conditions: 5 mg/kg
Swiss Webster mice [6] = experiment: Formalin test; assay type: in vivo, mouse; conditions: 30 mg/kg orally
Method in brief: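 Test compounds given orally four days before 2% formalin was injected into the right hind paw of Swiss Webster mice.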

[7] = tested on: HMC3 human microglia cells; assay type: cell-based; conditions: −80 mV
[8] = tested on: immortalized mouse microglia cells; experiment: Automated patch clamp, GABA current response in immortalized mouse microglia; assay type: cell-based
[9] = tested on: immortalized human microglia cells; experiment: Automated patch clamp, GABA current response in immortalized human microglia; assay type: cell-based

CCOC(=O)c1ncn2c1CN(C)C(=O)c1cc(F)ccc1-2 [flumazenil]
reversal of the NO effect of 50 μM MP-IV-010 by antagonist (Mouse microglia [1]): did not reverse

C#Cc1ccc2c(c1)C(c1ccccn1)=NCc1c(-c3cnco3)ncn1-2 [KRM-II-81]
Cell viability (%) Mouse microglia 50 μM (Mouse microglia [2]): 100 ± 5% | Inhibition of NO production (%) Mouse microglia 50 μM (Mouse microglia [1]): 0 ± 1%

C#Cc1ccc2c(c1)C(c1ccccc1F)=N[C@H](C)c1c(C(=O)NC)ncn1-2 [MP-III-022]
Cell viability (%) Mouse microglia 50 μM (Mouse microglia [2]): 86 ± 2% | Inhibition of NO production (%) RAW macrophages 10 μM (RAW macrophages [3]; 10 μM): 9 ± 5% | Inhibition of NO production (%) RAW macrophages 50 μM (RAW macrophages [3]; 50 μM): 51 ± 7% | Cell viability (%) RAW macrophages 50 μM (RAW macrophages [4]): 100 ± 11% | Inhibition of NO production (%) Mouse microglia 10 μM (Mouse microglia [1]): 36 ± 6% | Inhibition of NO production (%) Mouse microglia 50 μM (Mouse microglia [1]): 60 ± 12%

SM-21
reversal of the NO effect of 50 μM MP-IV-010 by antagonist (Mouse microglia [1]; antagonist 30 μM, 14 h): no reversal

Oc1ccc2c3c1O[C@H]1c4[nH]c5c(c4C[C@@]4(O)[C@@H](C2)N(CC2CC2)CC[C@]314)C[C@@]1(O)[C@H]2Cc3ccc(O)c4c3[C@@]1(CCN2CC1CC1)[C@H]5O4 [norbinaltorphimine]
reversal of the NO effect of 50 μM MP-IV-010 by antagonist (Mouse microglia [1]; antagonist 30 μM, 14 h): reversed

CNC1=Nc2ccc(Cl)cc2C(c2ccccc2)=[N+]([O-])C1 [chlordiazepoxide]
affinity for the κ-opioid receptor (in words) (κ-opioid receptor): micromolar affinities

CN1CCc2cc3c(cc2[C@H]1[C@@H]1OC(=O)c2c1ccc1c2OCO1)OCO3 [bicuculline]
reversal of the NO effect of 50 μM MP-IV-010 by antagonist (Mouse microglia [1]; antagonist 100 μM, with GABA, 14 h): did not reverse

Cc1ncc2n1-c1ccc(Cl)cc1C(c1ccccc1F)=NC2 [midazolam]
affinity for the κ-opioid receptor (in words) (κ-opioid receptor): micromolar affinities

picrotoxin
reversal of the NO effect of 50 μM MP-IV-010 by antagonist (Mouse microglia [1]; antagonist 50 μM, with GABA, 14 h): did not reverse

CN1C(=O)CN=C(c2ccccc2)c2cc(Cl)ccc21 [diazepam]
affinity for the κ-opioid receptor (in words) (κ-opioid receptor): micromolar affinities | sedation on the rotarod (Swiss Webster mice [5]): sedating

C[C@@H]1C[C@H]2[C@@H]3CCC4=CC(=O)C=C[C@]4(C)[C@@]3(F)[C@@H](O)C[C@]2(C)[C@@]1(O)C(=O)CO [dexamethasone]
cytotoxicity / cell viability in the antagonist experiments (CellTiter-Glo) (Mouse microglia [2]; activated mouse microglia, concentrations as in the NO experiments): without cell toxicity | NO production of activated microglia (Mouse microglia [1]; 100 nM, Griess assay after 14 h): reduced NO production

CC(C(=O)O)c1cccc(C(=O)c2ccccc2)c1 (stereo not drawn) [ketoprofen]
antinociceptive effect in the formalin test compared with GL-IV-03 10 mg/kg (Swiss Webster mice [6]): similar

NCCCC(=O)O [GABA, γ-aminobutyric acid]
maximum negative current response for 1 mM GABA [7]: 746 pA | maximum current response for 1 mM GABA [8]: 1514 pA | maximum current response for 1 mM GABA [9]: 1245 pA | secreted NO levels of activated microglia (Mouse microglia [1]; 1 μM, Griess assay after 14 h): no effect
